14-3-3 Bad PPI: disrupts binding of bovine 14-3-3 zeta to phospho-Bad peptide; 0.71% of 220,000 active; AID 781; TR-FRET 14-3-3zeta/Dy647-pBad peptide displacement, 1 h; P63103; inhibition, % at 21.7 µM;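 active = inhibition above about 70%, limit read from the data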;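 note: 0% = full 14-3-3 plus peptide FRET controls and 100% = background without 14-3-3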
RBBP9 inh: inhibitors of human serine hydrolase RBBP9; 0.2% of 220,000 active; recombinant RBBP9, FP-Rh probe fluorescence polarization; O75884; inhibition, % at 7.94 µM;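 active = inhibition above the campaign mean of all tested compounds plus 3 SD, cut at about 14% in these data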;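 note: plate controls were DMSO wells with RBBP9 for no effect and wells lacking RBBP9 protein for full effect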
Target sequence (O75884 whole entry, looked up): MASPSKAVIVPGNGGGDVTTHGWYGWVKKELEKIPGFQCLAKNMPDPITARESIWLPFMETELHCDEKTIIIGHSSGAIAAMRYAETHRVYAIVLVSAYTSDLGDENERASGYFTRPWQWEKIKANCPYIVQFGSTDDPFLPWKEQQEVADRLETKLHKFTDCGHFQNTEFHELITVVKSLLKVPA
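Measured by – fluorescence polarization · Test system – RBBP9 protein · Input – 2.5 µM RBBP9 dispensing solution, before mixing · Measure – percent inhibition from mP, scaled between DMSO and no-protein wells · Benchmarks – DMSO-treated enzyme wells and wells lacking RBBP9 · Times – preincubation 30 min plus labeling 45 min at 25 °C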
eIF4E 4G PPI: eIF4E/eIF4G interaction inhibition in translation initiation. TR-FRET eIF4E-eIF4GI(517-606) binding, 2 h. P63073+Q04637. 0.37% of 220,000 active. AID 782. inhibition, % at 21.7 µM;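 note: 0% = full FRET control wells and 100% = background wells lacking eIF4GI fragment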
Wee1 stabilizer: human Wee1 degradation inhibition, primary screen | P30291 | AID 1321 | 1.2% of 220,000 active | HeLa Luc-Wee1K328M stability, luciferase luminescence; 100% = proteasome inhibitor MG132 effect | reporter increase, % at 5 µM;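 active = activation above the mean of all tested compounds plus 3 SD, set per screening run, cut at about 8.8% in these data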;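 note: cells exposed to compound for 20 h before luminescence read; 0% = DMSO alone and 100% = MG132 at 30 µM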
NCF1 inh: p47phox (human) inhibition | P14598 | p47phox/p22phox peptide binding, fluorescence polarization, 2 h | inhibition, % at 24.7 µM | 0.53% of 220,000 active | AID 1274;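 note: 0% = p47phox with labelled peptide and 100% = labelled peptide alone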
Target sequence (P14598 whole entry, looked up): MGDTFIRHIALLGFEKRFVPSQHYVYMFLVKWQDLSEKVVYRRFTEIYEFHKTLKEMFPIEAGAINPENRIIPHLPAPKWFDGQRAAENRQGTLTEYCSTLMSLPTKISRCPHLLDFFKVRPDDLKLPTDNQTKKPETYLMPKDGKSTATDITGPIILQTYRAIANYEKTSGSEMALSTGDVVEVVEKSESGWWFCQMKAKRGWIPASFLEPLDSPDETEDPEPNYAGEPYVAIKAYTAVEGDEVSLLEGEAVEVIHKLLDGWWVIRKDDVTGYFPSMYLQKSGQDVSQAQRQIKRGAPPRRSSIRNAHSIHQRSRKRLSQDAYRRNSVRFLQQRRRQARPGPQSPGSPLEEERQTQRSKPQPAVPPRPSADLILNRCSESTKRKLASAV
The depositor's hits bear a star; x = no result shown; [ ] = remark or other dose. Rows were chosen to be rich in hits. Some 2.8% of all compounds tested hit in one or more screens of this group.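 Rule for the calls, unless noted: active = inhibition above about 30% (limit read from the data); inactive = the rest.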

SMILES	14-3-3 Bad PPI	RBBP9 inh	eIF4E 4G PPI	Wee1 stabilizer	NCF1 inh
O=C1CC(NN2CCCCC2)C(=O)N1c1ccccc1 (stereo unspecified)	-9	-2	-4	1	-8
NS(=O)(=O)c1ccc(CCNS(=O)(=O)c2cccc(C(=O)O)c2)cc1	6	-9	-3	-2	2
CCc1nc2c(c(=O)c3ccccc3n2C)c(=O)n1CCc1ccc(OC)cc1	88*	2	0	-1	5
NC(=O)C12CCCC(Br)(CCC1)C2	7	-7	92*	2	3
O=C(CN1CCOCC1)Nc1c2c(nc3ccccc13)N(Cc1ccccc1)CC2	77*	-9	-2	-1	-4
CC(=O)OC1CC[C@@]2(C)C(CCC3C2CC(=O)[C@@]2(C)C3CC3CC(C)=CC(=O)C32)C1 (stereo partly specified)	1	0	4	-4	-9
CCOC(=O)c1ccc(NC(=O)CCC(=O)OC)cc1	5	-7	2	-2	0
C(#CCN1CCOCC1)COC(c1ccccc1)c1ccccc1	72*	-8	4	-2	-9
CCOC(=O)Cc1n[nH]c(=O)c2ccccc12	-5	-2	1	4	2
CCOC(=O)c1ccc(N2C(=O)C(O)=C(C(C)=O)C2c2ccccc2)cc1 (stereo unspecified)	52	-6	2	-1	11
CCOC(=O)CN1C(=O)C(CC)Oc2ccccc21 (stereo unspecified)	0	-3	-1	17*	-5
O=C(Nc1cccc(Cl)c1)c1csc(-c2ccccc2)n1	3	-7	5	7	-9
CNC(=O)OCc1cccc(COC(=O)NC)n1	31	-1	1	0	39*
Cc1ccc(C(=O)CSc2nnc(N)s2)c(C)c1	-11	-5	-3	8	0
Cc1ccc(NCc2cccnc2)cc1	71*	-7	7	0	15
CCCNC(=O)CCc1c(C)nc2nc(C)nn2c1C	-9	0	-2	-1	-1
Cc1nnc(NC(=O)NC(C)N2C(=O)C3C4C=CC(C4)C3C2=O)s1 (stereo unspecified)	-2	-5	-4	-4	-13
CCN(Cc1cc2ccccc2[nH]c1=O)C(=O)c1cccc([N+](=O)[O-])c1	-8	4	1	-2	-14
O=C(COC(=O)CCc1ccc(S(=O)(=O)N2CCOCC2)cc1)NC1CCCC1	-9	-1	0	-1	-9
Cc1sc2c(c1C)C(O)=C(C(=O)Nc1ccccc1)S(=O)(=O)N2C	-1	-4	1	-3	-16
CC(=O)Nc1cc(C(=O)O)ccc1S(=O)(=O)c1ccc(C)cc1	5	-3	-2	9.2*	-18
O=C(CNC(=S)N(CCCN1CCOCC1)Cc1cccs1)NC1CCCC1	-9	-3	5	-4	35*
N#Cc1c(SCc2ccccc2)sc(C(=O)c2ccccc2)c1N	5	-11	-1	9.2*	-7
COc1ccc(NC(=O)c2ccc(-n3nc(C)cc3C)cc2)cc1OC	-9	-7	3	0	38*
CCOc1cnn(Cc2ccccc2)c(=O)c1SCc1ccccc1	-15	-2	1	0	-8
SMILES	14-3-3 Bad PPI	RBBP9 inh	eIF4E 4G PPI	Wee1 stabilizer	NCF1 inh
O=C(CCn1c(=S)[nH]c2ccccc2c1=O)NCCSCc1ccccc1	-8	-6	-1	-3	-1
Cc1ccccc1-n1c(SCC(=O)NCc2cccs2)nc2ccccc2c1=O	3	-9	-3	-2	30*
C=CCn1c(SCC(N)=O)nnc1-c1cccc(Br)c1	1	-6	-4	-4	-17
Nc1nc(Nc2ccccc2F)nc(NCc2ccccc2)c1[N+](=O)[O-]	4	-9	-1	9.6*	-32
O=C(N/N=C/c1ccc(-c2cccc([N+](=O)[O-])c2)o1)c1ccccc1O	19	-5	16	5	19
Cc1cc(CCC(=O)O)c(C)cc1CCC(=O)O	83*	-8	-3	-4	3
Cc1ccc2nc(C)cc(OCC(=O)O)c2c1	58	-14	-9	-3	-2
Cc1ccc(CNC(=O)COc2ccc(C)nc2[N+](=O)[O-])cc1	9	-5	-2	3	-7
CC(NC(=O)c1ccccc1)c1nnc(SCc2nc3ccccc3c(=O)[nH]2)n1C (stereo unspecified)	-12	-4	-3	8.8*	-11
O=C(NCc1nc(-c2ccccc2)no1)c1cccs1	5	-6	-4	3	-15
COc1ccc(C2Nc3ccccc3C(=O)N2Cc2ccco2)cc1CN1C(=O)c2ccccc2C1=O (stereo unspecified)	-7	-4	-12	-1	-23
COC(C[C@H](O)[C@H](C)[C@H](O)COCc1ccccc1)OC	1	x	79*	x	-2
O=C(c1cc(-c2ccncc2)nc2ccc(Cl)cc12)N1CCN(Cc2ccc3c(c2)OCO3)CC1	-4	3	-3	-2	48*
CCc1ccccc1NC(=S)N1N=CCC1c1ccccc1 (stereo unspecified)	-10	-6	-1	8.8*	4
COc1ccccc1Nc1nc(NCc2ccco2)nc(N)c1[N+](=O)[O-]	2	-7	-1	3	-7
COc1cccc(NC(=O)COc2ccc(N3CC(C(=O)NCC(C)C)CC3=O)cc2)c1 (stereo unspecified)	6	0	72*	1	-4
CCN1CCN(CCNC(=O)c2ccc3c(c2)N(Cc2ccc(F)cc2)C(=O)/C(=C/c2ccccc2)S3)CC1	52	-8	37*	0	62*
Cc1cc(N(C)C)ccc1N=Nc1ccc2ncccc2c1	1	6	10	-1	-35
Cc1ccc2oc(/N=C(\N)NC(=O)C3CC3)nc2c1	-15	-3	-1	9.3*	-1
CC/C(C)=N/N1C(=O)c2ccccc2NC1(C)CC (stereo unspecified)	7	-3	-1	-2	2
CC(C)(C)NC(=O)C(c1ccc(O)cc1)N(C(=O)CCC(=O)Nc1nccs1)c1ccc(F)cc1 (stereo unspecified)	-11	-7	-2	-2	-5
O=C(CCN1C(=O)/C(=C/c2ccc3c(c2)OCO3)SC1=S)NNC(=O)c1cccnc1	71*	3	2	0	20
CNC(=S)N1CCN=C1Nc1nc(C)cc(C)n1	4	5	-4	1	-16
N=c1n(Cc2ccc(Cl)cc2)c2ccccc2n1CC(O)COc1ccccc1 (stereo unspecified)	1	3	0	2	1
COC(=O)/C=C/C(=O)N1CCN(c2ccccc2C)CC1	-32	-11	42*[fluorescence artefact?]	-1	-7
COc1ccc(/C=C/C(=O)Oc2cc(O)cc(O)c2)cc1	1	-5	2	1	-6
COc1cc2c(cc1OC)-c1cc(NCc3ccccn3)nc(=O)n1CC2	91*[fluorescence artefact?]	1	88*	1	7

Bioassay records: PubChem BioAssay, several laboratories
